Laboratory results: ChEMBL document CHEMBL3593200, “NO-donor thiacarbocyanines as multifunctional agents for Alzheimer's disease” (Bioorg Med Chem, 2015)
Calls of active or inactive are those of the source. The calls are words filed in the database; no cut-off is given here.

Tests used:
[1] = target: T1, Amyloid-beta precursor protein (Homo sapiens, UniProt P05067); assay: Inhibition of Amyloid beta (1 to 40) (unknown origin) aggregation assessed as amount of fibrils formation after 2 hrs by thioflavin T based spectrofluorimetric method
How it was run: (§1)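 Aβ40 pretreated in HFIP to remove preaggregates, then 30 μM peptide incubated 2 h at room temperature with inhibitor in PBS pH 7.4 (2% HFIP, 5% DMSO). ThT (3 μM, in 50 mM phosphate pH 6.0) fluorescence read at ex 450/em 486 nm. Inhibition = 100 − [(Fi−Fb)/F0×100]. IC50 from 5–7 concentrations in triplicate, ≥3 independent experiments, nonlinear regression; weaker compounds given as % inhibition ± SE at 100 μM.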

[2] = target: T1, Amyloid-beta precursor protein; assay: Inhibition of Amyloid beta (1 to 42) (unknown origin) aggregation assessed as amount of fibrils formation after 5 days by thioflavin T based spectrofluorimetric method
[3] = Cytotoxicity against human hCMEC/D3 cells up to 1 uM after 18 hrs by lactate dehydrogenase assay; assay type: cell-based; conditions: hcmec/d3, 18 h
[4] = test system: Brain; assay: Synaptic plasticity activity in hippocampal brain slices of C57BL/6 mouse assessed as protection against amyloid beta (1 to 42)-induced long-term potentiation inhibition after 20 mins; assay type: functional; design: scale not given: the % may be the effect or the level left
How it was run: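 Hippocampal slices (400 μm) from 30-day-old male C57BL/6 mice, recovered at 32°C in ACSF. Oligomerized Aβ42 (final 200 nM) was mixed with compound (final 2 μM), pre-incubated 30 min, then perfused 20 min before HFS. Schaffer collateral stimulation; CA1 fEPSP peak amplitude recorded 60 min post-HFS. LTP taken as mean over 55–60 min as % of baseline. Mean ± SEM, unpaired t-test.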

[5] = Cytotoxicity against human hCMEC/D3 cells at 10 to 20 uM after 18 hrs by lactate dehydrogenase assay; assay type: cell-based; conditions: hcmec/d3, 18 h
[6] = target: Microtubule-associated protein tau (Homo sapiens) (UniProt P10636); assay: Inhibition of wild type human recombinant tau 2N4R aggregation assessed as reduction of formation rate and number of aggregates at 1 uM after 5 days using Congo Red staining
How it was run: (§2)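 Recombinant human tau 2N4R, expressed in E. coli BL21(DE3), used at 8 μM with 300 μg/mL heparin in 35 mM MES pH 7.4, 1 mM DTT at 37°C, alone or with compound at 1 μM (final). Aliquots taken at 2 and 5 days, stained with Congo Red and examined under polarized light; also negatively stained with uranyl acetate for EM at 30,000 magnification.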

[7] = target: Soluble guanylate cyclase (Homo sapiens) (UniProt Q02153+O75343+P33402+Q02108); assay: Activation of sGC in human hCMEC/D3 cells assessed as production of cGMP per million cells using [3H]-cGMP after 1 hr by liquid scintillation counting; assay type: cell-based; conditions: CMEC/D3
How it was run: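 hCMEC/D3 cells (1×10^6, collagen-coated wells, supplemented EBM-2, 37°C, 5% CO2) switched to Hepes-Ca2+ buffer pH 7.4 with 1 mM IBMX. Exposed 1 h at 37°C to 0.1, 1, 5 or 10 μM; SNP 1 mM as reference NO donor. Ethanol-permeabilized, residue taken up in Tris-EDTA pH 8. cGMP quantified by [3H]-cGMP competitive radioimmunoassay with scintillation counting against a [3H]-cGMP titration curve; expressed as pmol/10^6 cells. Mean ± SEM, one-way ANOVA.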

[8] = target: Microtubule-associated protein tau (Homo sapiens) (UniProt P10636); assay: Inhibition of wild type human recombinant tau 2N4R aggregation assessed as reduction of formation rate and number of aggregates at 1 uM after 48 hrs using Congo Red staining; how it was run: as §2
[9] = target: T1, Amyloid-beta precursor protein; assay: Inhibition of Amyloid beta (1 to 40) (unknown origin) aggregation assessed as amount of fibrils formation at 100 uM after 2 hrs by thioflavin T based spectrofluorimetric method; how it was run: as §1

T1 sequence (P05067 whole entry): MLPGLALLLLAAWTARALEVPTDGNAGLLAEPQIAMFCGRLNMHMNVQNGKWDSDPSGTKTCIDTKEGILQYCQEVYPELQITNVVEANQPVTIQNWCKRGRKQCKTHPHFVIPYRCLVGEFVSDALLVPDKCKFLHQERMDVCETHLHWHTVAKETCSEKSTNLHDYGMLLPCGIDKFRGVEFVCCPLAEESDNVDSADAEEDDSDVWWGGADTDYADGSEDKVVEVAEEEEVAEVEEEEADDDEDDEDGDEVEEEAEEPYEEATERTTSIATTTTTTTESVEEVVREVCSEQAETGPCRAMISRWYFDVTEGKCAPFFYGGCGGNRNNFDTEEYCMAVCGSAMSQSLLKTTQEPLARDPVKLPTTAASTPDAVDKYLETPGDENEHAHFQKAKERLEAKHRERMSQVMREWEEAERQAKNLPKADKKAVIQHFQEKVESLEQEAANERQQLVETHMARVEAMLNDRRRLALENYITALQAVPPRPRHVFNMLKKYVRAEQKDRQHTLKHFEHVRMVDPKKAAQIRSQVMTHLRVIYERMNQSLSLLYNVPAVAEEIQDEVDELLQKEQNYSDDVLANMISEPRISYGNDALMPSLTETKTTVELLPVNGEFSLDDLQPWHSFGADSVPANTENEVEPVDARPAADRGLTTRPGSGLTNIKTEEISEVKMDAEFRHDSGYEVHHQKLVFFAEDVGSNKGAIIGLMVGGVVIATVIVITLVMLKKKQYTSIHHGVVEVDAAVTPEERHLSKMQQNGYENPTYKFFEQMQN
Microtubule-associated protein tau (Homo sapiens), sequence (P10636 whole entry): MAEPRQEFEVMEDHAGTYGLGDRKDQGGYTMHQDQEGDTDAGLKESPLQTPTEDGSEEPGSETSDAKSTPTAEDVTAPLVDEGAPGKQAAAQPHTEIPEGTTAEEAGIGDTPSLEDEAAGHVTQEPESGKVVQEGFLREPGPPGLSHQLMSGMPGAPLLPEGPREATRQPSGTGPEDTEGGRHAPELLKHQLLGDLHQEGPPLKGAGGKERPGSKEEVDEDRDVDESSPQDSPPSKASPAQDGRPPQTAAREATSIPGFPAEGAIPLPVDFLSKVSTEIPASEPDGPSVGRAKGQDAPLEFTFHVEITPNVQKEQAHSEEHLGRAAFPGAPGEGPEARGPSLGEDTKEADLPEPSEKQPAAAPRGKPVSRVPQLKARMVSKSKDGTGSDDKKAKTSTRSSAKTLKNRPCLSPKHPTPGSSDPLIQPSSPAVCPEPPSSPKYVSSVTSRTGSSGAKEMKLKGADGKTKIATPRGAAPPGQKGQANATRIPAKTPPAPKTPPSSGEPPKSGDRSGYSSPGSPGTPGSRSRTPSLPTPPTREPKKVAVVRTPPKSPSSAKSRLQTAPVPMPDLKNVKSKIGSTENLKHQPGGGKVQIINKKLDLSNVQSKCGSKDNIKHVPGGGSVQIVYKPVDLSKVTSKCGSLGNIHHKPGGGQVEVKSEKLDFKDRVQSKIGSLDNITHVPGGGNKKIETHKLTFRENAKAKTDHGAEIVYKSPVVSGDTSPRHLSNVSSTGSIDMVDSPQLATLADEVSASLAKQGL

SMILES | IC50 [1] | IC50 [2] | Activity [3] | Activity [4] | Activity [5] | inhibition [6] | Activity [7] | inhibition [8] | inhibition [9] | inhibition [1]
CN(C)c1ccc2nc3ccc(=[N+](C)C)cc-3sc2c1 | 4.5 µM | – | – | – | – | – | – | – | – | –
CCN1/C(=C/C=C/c2sc3ccccc3[n+]2CC)Sc2ccccc21.[I-] | 3.1 µM | 3.3 µM | Non-toxic | 34.7% | Non-toxic | – | – | – | – | –
CCN1/C(=C/C=C/c2sc3ccccc3[n+]2CC)Sc2ccc(Oc3no[n+]([O-])c3S(=O)(=O)c3ccccc3)cc21.[I-] | 21 µM | – | Non-toxic | – | Non-toxic | Active | Dose-dependent effect | Active | – | –
CCN1/C(=C/C=C/c2sc3ccccc3[n+]2CC)Sc2ccc(OCCCO[N+](=O)[O-])cc21.[I-] | 8.1 µM | 7.7 µM | Non-toxic | 69.3% | Non-toxic | Active | Dose-dependent effect | Active | – | –
CCN1/C(=C/C=C/c2sc3ccccc3[n+]2CC)Sc2ccc(Oc3no[n+]([O-])c3-c3ccccc3)cc21.[I-] | 1.8 µM | 1.6 µM | Non-toxic | 90.8% | Non-toxic | Active | Dose-dependent effect | Active | – | –
CCN1/C(=C/C=C/c2sc3ccc(OCCCO[N+](=O)[O-])cc3[n+]2CC)Sc2ccc(OCCCO[N+](=O)[O-])cc21.O=S(=O)([O-])C(F)(F)F | – | – | Non-toxic | – | Non-toxic | Active | Dose-dependent effect | Active | 26% | –
CCN1/C(=C/C=C/c2sc3ccccc3[n+]2CC)Sc2ccc(OCc3no[n+]([O-])c3C(N)=O)cc21.[I-] | – | – | Non-toxic | – | Non-toxic | – | Dose-dependent effect | – | 26% | –
CCCOc1ccc2c(c1)N(CC)/C(=C/C=C/c1sc3ccccc3[n+]1CC)S2.[I-] | 7 µM | 0.8 µM | Non-toxic | – | Non-toxic | – | Dose-dependent effect | – | – | –
CCCOc1ccc2c(c1)N(CC)/C(=C/C=C/c1sc3ccc(OCCC)cc3[n+]1CC)S2.[I-] | – | – | Non-toxic | – | Non-toxic | – | Dose-dependent effect | – | – | inactive
CCN1/C(=C/C=C/c2sc3ccc(OCc4no[n+]([O-])c4C(N)=O)cc3[n+]2CC)Sc2ccc(OCc3no[n+]([O-])c3C(N)=O)cc21.O=S(=O)([O-])C(F)(F)F | – | – | Non-toxic | – | Non-toxic | – | Dose-dependent effect | – | 17% | –
